Data set [1] has as its system Plasmodium falciparum. As to the kind of experiment: Antiplasmodial activity against pyrimethamine-sensitive Plasmodium falciparum 3D7 infected in human erythrocytes incubated for 50 hrs by SYBR green 1 dye based fluorescence assay. The note with it: 3D7, 50 h. The data set is classed as functional, cell-based. In a few lines: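 Parasites cultured in RPMI 1640 with 10% human serum, erythrocytes at 2% haematocrit, 37°C, 5% O2/5% CO2/90% N2; sorbitol-synchronized rings. DMSO stocks serially 2-fold diluted; 1% ring-infected erythrocytes at 4% haematocrit, 50 h. SYBR Green 1 lysis buffer, fluorescence Ex 485/Em 530; chloroquine (500 nM) background subtracted, normalized to DMSO (0.05%), nonlinear regression IC50; two independent experiments in duplicate.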

A short description of data set [2]: Cytotoxicity against HEK293 cells assessed as decrease in cell viability at 100 uM after 48 hrs by MTT assay. The data set is classed as toxicity, cell-based. The note with it: human, hek293, 48 h. In a few lines: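 HEK-293 in MEM with 10% FBS, seeded 10,000 cells/well, 24 h at 37°C, 5% CO2; treated 1–100 µM in triplicate with DMSO control and doxorubicin reference, 48 h. MTT added 1 h, dried, DMSO dissolved, absorbance 562 nm; IC50 as 50% absorbance reduction versus control, mean ± SD of three independent experiments.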

Data set [3] relates to Plasmodium falciparum. As to the kind of experiment: Antiplasmodial activity against pyrimethamine-resistant Plasmodium falciparum Dd2 infected in human erythrocytes incubated for 50 hrs by SYBR green 1 dye based fluorescence assay. The note with it: Dd2, 50 h. It counts as functional, cell-based. The essentials:
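Ring-stage sorbitol-synchronised parasites in RPMI 1640 with 10% human serum, 1% ring parasitaemia, 2% final haematocrit; compounds from DMSO stocks in 2-fold serial dilution; 37°C, 5% O2/5% CO2/90% N2, 50 h; lysis buffer with SYBR Green 1, fluorescence Ex 485/Em 530; chloroquine (500 nM) background subtracted, normalised to DMSO (0.05%) wells; nonlinear regression IC50; two independent experiments in duplicate.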

Data set [4] deals with Plasmodium falciparum. As to the kind of experiment: Potency index, ratio of pyrimethamine IC50 to compound IC50 for pyrimethamine-resistant Plasmodium falciparum Dd2 infected in human erythrocytes. It counts as functional.
Data set [5] deals with Plasmodium falciparum. As to the kind of experiment: Inhibition of trophozoite stage of Plasmodium falciparum DHFR assessed as reduction in NADPH depletion at 50 uM incubated for 30 mins followed by NADPH addition measured for 30 mins at 15 secs interval by UV/Vis spectrophotometric analysis. In a few lines:
(§1)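 Soluble extract from saponin-isolated trophozoites (culture at 15-16% parasitaemia), freeze-thaw, sonication, centrifugation; protein by Bradford. 500 µg extract in 1 ml assay buffer with inhibitor or 0.05% DMSO, 30 min room temperature, spun to remove precipitate; 60 µM NADPH and 50 µM DHA added, A340 decrease read every 15 s for 30 min; slope by linear regression as percent of control, representative experiment.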

Data set [6] deals with Plasmodium falciparum. As to the kind of experiment: Inhibition of trophozoite stage of Plasmodium falciparum DHFR assessed as reduction in NADPH depletion at 25 uM incubated for 30 mins followed by NADPH addition measured for 30 mins at 15 secs interval by UV/Vis spectrophotometric analysis. The essentials: as §1

Take `CCn1cc(COc2ccc3ccccc3c2)nn1`: the IC50 in the data set with Plasmodium falciparum [1] was 97.5 µM. Moreover, in data set [2], the Activity entry was “Non-Toxic”.

For the compound `O=[N+]([O-])c1ccc(Cn2cc(COc3ccc4ccccc4c3)nn2)cc1`, the IC50 in the data set on Plasmodium falciparum [1] is 39.6 µM; in the data set with Plasmodium falciparum [3], 41.6 µM. Moreover, the Activity entry in data set [2] is “Non-Toxic”.

As to `O=[N+]([O-])c1ccc(Cn2cc(COc3ccc4cc(Br)ccc4c3)nn2)cc1`, the values for the IC50 in the data set with Plasmodium falciparum [1] and in the data set on Plasmodium falciparum [3] were 14.7 µM and 13.6 µM, respectively. Moreover, in data set [2], the Activity result was “Non-Toxic”. The “Ratio IC50” value in the data set on Plasmodium falciparum [4] turned out to be 3.

`CCCn1cc(COc2ccc3ccccc3c2)nn1` had an IC50 in the data set with Plasmodium falciparum [1] of 54.5 µM. Besides, the Activity result in data set [2] was “Non-Toxic”.

`CC(C)Cn1cc(COc2ccc3ccccc3c2)nn1` yielded an IC50 in the data set with Plasmodium falciparum [1] of 61.5 µM. The Activity result in data set [2] is listed as “Non-Toxic”.

With `CCCCCn1cc(COc2ccc3ccccc3c2)nn1`, the IC50 in the data set with Plasmodium falciparum [1] stood at 46.5 µM. Further, in data set [2], the Activity result was “Non-Toxic”.

In the case of `CCCn1cc(COc2ccc3cc(Br)ccc3c2)nn1`, the IC50 in the data set on Plasmodium falciparum [1] is 22.1 µM; in the data set on Plasmodium falciparum [3], 36.9 µM. In addition, the Activity result in data set [2] is reported as “Non-Toxic”.

As for `C=CCn1cc(COc2ccc3ccccc3c2)nn1`, in the data set on Plasmodium falciparum [1], inhibition was half-maximal at 48.6 µM (IC50). The Activity result in data set [2] is reported as “Non-Toxic”.

`CCCCCn1cc(COc2ccc3cc(Br)ccc3c2)nn1` came in with an IC50 in the data set with Plasmodium falciparum [1] of 26.2 µM. Also, in data set [2], the Activity entry was “Non-Toxic”.

Turning to `CCc1nc(N)nc(N)c1-c1ccc(Cl)cc1` [PYRIMETHAMINE], the IC50 was found to be 0.047 µM in the data set on Plasmodium falciparum [1] and 34 µM in the data set with Plasmodium falciparum [3]. The inhibition with Plasmodium falciparum [5] worked out at 25%.

In the data set on Plasmodium falciparum [1], `c1ccc2cc(OCc3cn(C4CCCC4)nn3)ccc2c1` came in with an IC50 of 39 µM. For the same compound, the Activity result in data set [2] was “Non-Toxic”.

For `CC(C)Cn1cc(COc2ccc3cc(Br)ccc3c2)nn1`, the IC50 in the data set on Plasmodium falciparum [1] turned out to be 19.6 µM; with Plasmodium falciparum [3], 31 µM. Also, in the data set with Plasmodium falciparum [6], the inhibition came to 41%. Further, in data set [2], the Activity entry was “Non-Toxic”. The “Ratio IC50” value in the data set with Plasmodium falciparum [4] is listed as 3.

In the data set on Plasmodium falciparum [1], `c1ccc2cc(OCc3cn(CCN4CCOCC4)nn3)ccc2c1` came in with an IC50 of 80 µM. The Activity entry in data set [2] is reported as “Non-Toxic”.

In the case of `CCn1cc(COc2ccc3cc(Br)ccc3c2)nn1`, the results for the IC50 with Plasmodium falciparum [1] and with Plasmodium falciparum [3] were 23.6 µM and 34.2 µM, respectively. The Activity result in data set [2] is listed as “Non-Toxic”.

Compound `Brc1ccc2cc(OCc3cn(C4CCCC4)nn3)ccc2c1` registered an IC50 with Plasmodium falciparum [1] of 27.3 µM. Further, the Activity entry in data set [2] was “Non-Toxic”.

Take `CC(C)n1cc(COc2ccc3cc(Br)ccc3c2)nn1`: the results for the IC50 with Plasmodium falciparum [1] and with Plasmodium falciparum [3] were 21 µM and 24 µM, respectively. The Activity entry in data set [2] was “Non-Toxic”. Further, the “Ratio IC50” value in the data set with Plasmodium falciparum [4] is reported as 3.

In the data set with Plasmodium falciparum [1], `O=C(O)CC[C@H](NC(=O)c1ccc(-n2cc(COc3ccc4cc(Br)ccc4c3)nn2)cc1)C(=O)O` displayed an IC50 of 41.5 µM. In addition, in data set [2], the Activity result was “Non-Toxic”.

Consider `C=CCn1cc(COc2ccc3cc(Br)ccc3c2)nn1`, for which, in the data set on Plasmodium falciparum [1], inhibition was half-maximal at 21.2 µM (IC50). In addition, in the data set with Plasmodium falciparum [6], the inhibition is 13%. Further, the Activity entry in data set [2] is listed as “Non-Toxic”.

As to `CC(C)n1cc(COc2ccc3ccccc3c2)nn1`, in the data set with Plasmodium falciparum [1], the IC50 was 43.5 µM. Besides, the Activity result in data set [2] was “Non-Toxic”.

As usually defined, the IC50 is the midpoint of a concentration-inhibition curve. The inhibition is the share of the control response that was lost under treatment.
